This is a sample that favours compounds with a hit; in the whole collection about 2.9% have one here.
TRPC4 potent: allosterically enhances the mouse TRPC4 cation channel | Q9QUQ5 | HEK293 TRPC4beta/mu-opioid, DAMGO EC20, Fluo-4 Ca2+ flux; hits give high values | actives 0.42% (n = 310,000) | B-score at 10 µM;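 active means B-score of calcium response area above 5 SD of library B-scores, with initial fluorescence ratio within 5 SD of library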;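 further: B-score of integrated fluorescence ratio over time as area under calcium response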
TRPC4 inh: blocks the mouse TRPC4 cation channel | Q9QUQ5 | HEK293 TRPC4beta/mu-opioid, DAMGO-evoked Fluo4 calcium flux; hits give low values | B-score at 10 µM | actives 0.39% (n = 300,000) | AID 2247;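 active means B-score over 3 SD under the library average, no early fluorescence shift, positive overall ratio signal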
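Assay system: Stable TRPC4beta/mu-opioid receptor HEK293 cells | Reagent: DAMGO in two steps, submaximal then maximal | Compound dosing: Single concentration per test compound | Signal: Fluo4 Ca2+ flux fluorescence | Evaluation: Per-well B score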
TRPC6 act: mouse TRPC6 channel activation | HEK293-TRPC6 membrane potential dye fluorescence; hits give high values | actives 0.13% (n = 310,000) | AID 2550 | B-score at 10 µM;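 active means B-score of the integrated fluorescence ratio above library mean plus 3 SD, and starting fluorescence ratio within library mean plus 5 SD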;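 further: higher score means more depolarization so channel activation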
TRPC6 inhibitor: mouse TRPC6 channel inhibition; actives 1.1% (n = 310,000); AID 2553; Q61143; HEK293-TRPC6, membrane potential dye, ACh-evoked depolarization; hits give low values; B-score at 10 µM;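 active means B-score under library mean minus 3 SD, initial fluorescence not abnormally high, positive integrated signal ratio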;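 further: B-score derived from integrated fluorescence ratio over the kinetic read; more negative B-score means stronger inhibition of depolarization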
Kir21 block: Kir2.1 (mouse) channel inhibition; P35561; HEK293-Kir2.1, FluxOR thallium flux fluorescence; hits give low values; B-score at 10 µM; actives 0.85% (n = 310,000); AID 1672;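 active means fluorescence ratio B-score at or below minus 3 SD of library scores, with starting-brightness B-score within 2 SD, cut at about -4.2 in these data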;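 further: channel flux triggered by added potassium and thallium sulfate stimulus; B-score of peak minus minimum fluorescence over baseline after thallium stimulus; more negative B-score means stronger Kir2.1 block with less thallium influx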
TRPC4 act: activators of mouse TRPC4 channel; Q9QUQ5; HEK293 TRPC4beta/mu-opioid, Fluo4 calcium fluorescence; hits give high values; B-score at 10 µM; actives 0.49% (n = 310,000);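 active means B-score above 5 SD of library B-scores, and initial fluorescence ratio not above library mean plus 5 SD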;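 further: positive B-score marks a calcium rise read as TRPC4 activation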
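Assay system: HEK293 stable line with TRPC4beta plus mu-opioid receptor. Times: dye 45 min RT, read 110 s. Measured by: kinetic Fluo4 calcium fluorescence. Measure: B score of integrated ratio. Controls: assay buffer as low control, maximal DAMGO as high control.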
HEK293 MPD ctr: counter-screen for TRPC6 modulators: effect in parental HEK293 cells | shares compounds with TRPC6 inhibitor | membrane potential dye fluorescence | membrane potential signal change, % at 10 µM | actives 51% (n = 2,400) | AID 488924;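 active means membrane potential signal moves up or down beyond 5 SD from buffer-only wells, on both duplicate plates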
HEK293 MPD ctr 2: second counter-screen for TRPC6 modulators: effect in parental HEK293 cells; actives 14% (n = 2,400); inhibition, % at 10 µM; membrane potential dye fluorescence; after compound, maximal acetylcholine stimulation; AID 488926; shares compounds with TRPC6 inhibitor;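 active means membrane potential signal drops by more than 5 SD from the mean control signal, in both duplicate plates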;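 further: plate controls were acetylcholine ECmax control wells for no effect and buffer only wells for full effect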
TRPC4/MOR mod: tests whether TRPC6 modulators also affect mouse TRPC4; HEK293 TRPC4/mu-opioid, membrane potential fluorescence; actives 69% (n = 2,400); percent change from control (negative = decrease, positive = increase), % at 10 µM; shares compounds with TRPC6 inhibitor;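 active means membrane potential signal moved up or down beyond 5 SD of buffer control wells, in both duplicate plates, actives on both sides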;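 further: plate controls were assay buffer wells for no effect and DAMGO maximal-effect wells for full effect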
TRPC4/MOR inh 2: second check of whether TRPC6 modulators also affect mouse TRPC4 | shares compounds with TRPC6 inhibitor | HEK293 TRPC4/mu-opioid, membrane potential dye fluorescence; stimulated with maximal-effect DAMGO | inhibition, % at 10 µM | actives 55% (n = 2,400);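 active means drop in membrane potential signal beyond 5 SD of the control wells in both duplicate plates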;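 further: TRPC4 counter screen for TRPC6 hits run under conditions tuned for TRPC6 not TRPC4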
TRPC6 block conf: confirmation of mouse TRPC6 inhibitors | HEK293-TRPC6, membrane potential dye, ACh-evoked depolarization | inhibition, % at 10 µM | actives 43% (n = 3,300) | shares compounds with TRPC6 inhibitor;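 active means fluorescence ratio falls more than 5 SD below the full-stimulation control mean, in both duplicate runs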;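 further: integrated fluorescence ratio of peak minus minimum over baseline after agonist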
TRPC6 act confirm: confirmation of mouse TRPC6 activators; shares compounds with TRPC6 inhibitor; HEK293-TRPC6 membrane potential dye fluorescence, FDSS; activation, % at 10 µM; actives 11% (n = 2,800);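 active means ratio signal rise beyond 5 SD above unstimulated control wells' mean, seen in both duplicate runs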;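 further: plate controls were buffer EC0 wells for no effect and acetylcholine ECmax response for full effect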
* = called active by the depositor.

`O=C(NCc1ccco1)c1ccc(COc2cc(Cl)ccc2Cl)cc1` gave TRPC4 potent inactive, TRPC4 inh inactive, TRPC6 act inactive, TRPC6 inhibitor inactive, Kir21 block 0.71 and TRPC4 act inactive.
For Cc1cccnc1NCC(O)COc1ccccc1 (stereo unspecified) the results were TRPC4 potent inactive, TRPC4 inh inactive, TRPC6 act inactive, TRPC6 inhibitor -6.48*, Kir21 block 0.02, TRPC4 act inactive, HEK293 MPD ctr inactive, HEK293 MPD ctr 2 inactive, TRPC4/MOR mod inactive, TRPC4/MOR inh 2 inactive, TRPC6 block conf inactive and TRPC6 act confirm inactive.
Screening CN1CCN(c2cc(N3CCN(C(=O)c4ccco4)CC3)c3c4c(onc24)-c2ccccc2C3=O)CC1 returned TRPC4 potent inactive, TRPC4 inh inactive, TRPC6 act inactive, TRPC6 inhibitor inactive, Kir21 block -0.89 and TRPC4 act inactive.
`O=C1N/C(=C/c2ccc(N3CCOCC3)o2)C(=O)N1c1cccc(Cl)c1` gave TRPC4 potent inactive, TRPC4 inh inactive, TRPC6 act 19*, TRPC6 inhibitor inactive, Kir21 block -2.7, TRPC4 act inactive, HEK293 MPD ctr 119.5%*, HEK293 MPD ctr 2 inactive, TRPC4/MOR mod 33.5%*, TRPC4/MOR inh 2 inactive, TRPC6 block conf inactive and TRPC6 act confirm inactive.
For Cc1c(O)c(CN2CCCCC2)cc2c3c(c(=O)oc12)CCC3 the results were TRPC4 potent inactive, TRPC4 inh inactive, TRPC6 act inactive, TRPC6 inhibitor -10.2*, Kir21 block -0.65, TRPC4 act inactive, HEK293 MPD ctr -243.0%*, HEK293 MPD ctr 2 inactive, TRPC4/MOR mod -39.0%*, TRPC4/MOR inh 2 inactive, TRPC6 block conf 44.5%* and TRPC6 act confirm inactive.
Cc1nc2nc(SCC(=O)NCCCN3CCCC(C)C3)nn2c(C)c1Cc1ccccc1Cl (stereo unspecified) was read as TRPC4 potent inactive, TRPC4 inh inactive, TRPC6 act inactive, TRPC6 inhibitor -6.74*, Kir21 block -0.5, TRPC4 act inactive, HEK293 MPD ctr inactive, HEK293 MPD ctr 2 inactive, TRPC4/MOR mod inactive, TRPC4/MOR inh 2 inactive and TRPC6 block conf 49.0%*.
`CCN(CC)CCNC(C(=O)Nc1cccc(C(C)=O)c1)c1ccccc1` (stereo unspecified) gave TRPC4 potent inactive, TRPC4 inh inactive, TRPC6 act inactive, TRPC6 inhibitor -6.76*, Kir21 block -0.69, TRPC4 act inactive, HEK293 MPD ctr inactive, HEK293 MPD ctr 2 inactive, TRPC4/MOR mod inactive, TRPC4/MOR inh 2 inactive, TRPC6 block conf inactive and TRPC6 act confirm inactive.
`CCc1cc2c(Nc3ccc(O)cc3)nc(C)nc2s1` gave TRPC4 potent inactive, TRPC4 inh inactive, TRPC6 act inactive, TRPC6 inhibitor inactive, Kir21 block 0.03 and TRPC4 act inactive.
Screening c1ccc(COc2ccccc2CNC23CC4CC(CC(C4)C2)C3)cc1 returned TRPC4 potent inactive, TRPC4 inh inactive, TRPC6 act 24.7*, TRPC6 inhibitor -6.31*, Kir21 block -9.77*, TRPC4 act inactive, HEK293 MPD ctr 921.5%*, HEK293 MPD ctr 2 inactive, TRPC4/MOR mod 196.5%*, TRPC4/MOR inh 2 73.0%*, TRPC6 block conf 65.0%* and TRPC6 act confirm 266.0%*.
`COC(=O)N1CCN(c2ccc(Cl)c(Cl)c2)CC1` gave TRPC4 potent inactive, TRPC4 inh inactive, TRPC6 act inactive, TRPC6 inhibitor -6.28*, Kir21 block -0.48, TRPC4 act inactive, HEK293 MPD ctr inactive, HEK293 MPD ctr 2 inactive, TRPC4/MOR mod 8.0%*, TRPC4/MOR inh 2 37.0%*, TRPC6 block conf inactive and TRPC6 act confirm inactive.
Cc1ccc(CCNC(=O)C2CCCN(S(=O)(=O)c3cccc4nsnc34)C2)cc1 (stereo unspecified) was read as TRPC4 potent inactive, TRPC4 inh inactive, TRPC6 act inactive, TRPC6 inhibitor -5.95*, Kir21 block -0.39, TRPC4 act inactive, HEK293 MPD ctr inactive, HEK293 MPD ctr 2 inactive, TRPC4/MOR mod inactive, TRPC4/MOR inh 2 inactive, TRPC6 block conf inactive and TRPC6 act confirm inactive.
For CC(C)c1ccc(N(CC(=O)NCc2ccco2)C(=O)CCC(=O)Nc2nccs2)cc1 the results were TRPC4 potent inactive, TRPC4 inh inactive, TRPC6 act inactive, TRPC6 inhibitor inactive, Kir21 block -0.22 and TRPC4 act inactive.
Screening N/C(=N\OC(=O)c1ccco1)c1cccc([N+](=O)[O-])c1 returned TRPC4 potent inactive, TRPC4 inh inactive, TRPC6 act inactive, TRPC6 inhibitor -5.27*, Kir21 block 0.94, TRPC4 act inactive, HEK293 MPD ctr inactive, HEK293 MPD ctr 2 inactive, TRPC4/MOR mod inactive, TRPC4/MOR inh 2 inactive, TRPC6 block conf inactive and TRPC6 act confirm inactive.
